How the values were obtained:
[1] = biological target: T1, Amine oxidase [flavin-containing] B (Rattus norvegicus, UniProt P19643); experiment: Inhibition of rat liver mitochondria MAOB
T1 sequence (P19643 whole entry): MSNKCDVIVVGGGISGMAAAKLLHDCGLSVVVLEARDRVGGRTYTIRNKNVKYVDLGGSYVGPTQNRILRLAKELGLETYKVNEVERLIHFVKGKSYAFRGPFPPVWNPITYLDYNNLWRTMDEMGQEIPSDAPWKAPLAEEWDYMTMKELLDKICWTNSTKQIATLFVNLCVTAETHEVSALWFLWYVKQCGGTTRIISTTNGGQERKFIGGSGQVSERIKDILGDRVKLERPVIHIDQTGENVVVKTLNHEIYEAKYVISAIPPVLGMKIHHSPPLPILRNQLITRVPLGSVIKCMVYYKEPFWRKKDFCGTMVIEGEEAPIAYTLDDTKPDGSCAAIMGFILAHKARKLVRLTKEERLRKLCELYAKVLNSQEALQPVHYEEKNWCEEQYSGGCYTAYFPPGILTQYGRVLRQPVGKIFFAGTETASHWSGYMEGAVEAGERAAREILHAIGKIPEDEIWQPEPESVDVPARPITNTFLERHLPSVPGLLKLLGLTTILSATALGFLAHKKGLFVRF

Mus musculus [2] = experiment: Toxicity in mouse upto 250 mg/kg, po; type: organism-based; design: dose 250 mg/kg, route oral; conditions: in vivo
Summary of the method: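 Acute oral toxicity was assessed in male mice. Tolerability and mortality were recorded at doses up to […].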

[3] = biological target: T2, Amine oxidase [flavin-containing] A (Rattus norvegicus, UniProt P21396); experiment: Inhibition of rat liver mitochondria MAOA
T2 sequence (P21396 whole entry): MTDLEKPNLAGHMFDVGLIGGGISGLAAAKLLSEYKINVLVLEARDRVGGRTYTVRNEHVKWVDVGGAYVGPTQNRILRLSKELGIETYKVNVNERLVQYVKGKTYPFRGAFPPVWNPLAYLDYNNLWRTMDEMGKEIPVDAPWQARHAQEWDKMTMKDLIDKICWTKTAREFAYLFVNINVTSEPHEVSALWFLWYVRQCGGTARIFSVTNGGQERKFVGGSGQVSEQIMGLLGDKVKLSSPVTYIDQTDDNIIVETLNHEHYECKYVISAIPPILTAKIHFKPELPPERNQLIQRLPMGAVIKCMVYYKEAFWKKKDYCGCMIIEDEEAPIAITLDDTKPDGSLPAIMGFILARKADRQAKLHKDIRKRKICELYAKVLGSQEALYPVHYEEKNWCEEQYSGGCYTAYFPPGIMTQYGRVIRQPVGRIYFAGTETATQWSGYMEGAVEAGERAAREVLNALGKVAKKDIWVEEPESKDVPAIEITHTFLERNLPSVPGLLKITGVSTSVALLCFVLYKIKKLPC
Summary of the method: (§1)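 MAO-A activity was measured in rat liver mitochondria with serotonin (5HT) as substrate. Test compounds were used at a final concentration of 1 × 10^-4 M, and inhibition was determined.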

Mus musculus [4] = experiment: Toxicity in mouse upto 125 mg/kg administered by parenteral route; type: organism-based; design: dose 125 mg/kg; conditions: in vivo
[5] = biological target: T2, Amine oxidase [flavin-containing] A; experiment: Inhibition of rat liver mitochondria MAOA at 100 uM; summary of the method: as §1

SMILES | IC50 [1] | IC50 [3] | inhibition at 100 µM [5] | Activity (Mus musculus [2]) | Activity (Mus musculus [4])
c1ccc(Cc2nc3ccccc3nc2NCCN2CCOCC2)cc1 | 840 µM | 1.3 nM | 46.1% | Non-toxic | Non-toxic
NNc1nc2cc(Cl)c(Cl)cc2nc1Cc1ccccc1 | 74 µM | 7.6 nM | 42% | Non-toxic | Non-toxic
Clc1cc2nc(Cc3ccccc3)c(NCCN3CCOCC3)nc2cc1Cl | 960 µM | 73 nM | 40% | Non-toxic | Non-toxic
NNc1nc2ccccc2nc1Cc1ccc(Cl)cc1 | 570 µM | 2.1 nM | 49.5% | Non-toxic | Non-toxic
Clc1ccc(Cc2nc3ccccc3nc2NCCN2CCOCC2)cc1 | 360 µM | 1.7 nM | 50.5% | Non-toxic | Non-toxic

More lines, main results first:

IC50 [1] | IC50 [3] | inhibition at 100 µM [5] | SMILES | Activity (Mus musculus [2]) | Activity (Mus musculus [4])
790 µM | 92 nM | 40.9% | CNCCNc1nc2ccccc2nc1Cc1ccccc1 | Non-toxic | Non-toxic
86 µM | 3.7 nM | 46% | OCCNc1nc2ccccc2nc1Cc1ccccc1 | Non-toxic | Non-toxic
840 µM | 8.8 nM | 54.1% | NNc1nc2ccccc2nc1Cc1ccccc1 | Non-toxic | Non-toxic

Source: ChEMBL document CHEMBL1146062, “Synthesis of 3-benzyl-2-substituted quinoxalines as novel monoamine oxidase A inhibitors” (Bioorg Med Chem Lett, 2006)
